Screening data from PubChem.
HSF-1 act = increases HSF-1 driven luciferase reporter signal; 1.7% of 300,000 active; activation, % at 9 µM; AID 504408; NIH3T3-HGL HSF-1 luciferase reporter, MG132, 8 h; 100% = twice DMSO control signal;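 active means mean replicate activation of at least 50% with a set share of replicates each reaching 50%; inconclusive means only one of those two conditions met; inactive means mean below 50% and too few replicates reaching it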;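 further: 0% = median of the neutral control wells and 100% = twice that signal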
FID counter = counter-screen for HCV NS3 helicase inhibitors: DNA intercalator displacement. AID 1845. inhibition, % at 7.9 µM. DNA fluorescent intercalator displacement, fluorescence. 0.17% of 290,000 active; in the data active means inhibition above about 37%;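 further: 0% = vehicle and 100% = reference compound; higher means more ethidium bromide displaced from hairpin DNA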
HSF1 inh = HSF1 inhibition | NIH3T3-HGL HSE-luciferase, MG132-induced, luminescence 8 h; active compounds read low | activity change, negative = inhibition, % at 7.5 µM (by protocol) | 0.77% of 300,000 active;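 active means more than half of replicate wells show activity change below -50%, luminescence cut by over half; inconclusive means some wells, but at most half, below -50%; inactive means no replicate well below -50%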;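 further: luciferase reports HSF-1 transcriptional activity via heat shock element; 0% = median of DMSO wells and -100% = zero luminescence signal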
HCV core dimer = blocks dimerization of HCV core protein | 0.33% of 300,000 active | inhibition, % at 5 µM | TR-FRET GST/Flag-core106 dimerization, 1536-well;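 active means inhibition above the mean of all tested compounds plus 3 SD, set per screening campaign, cut at about 45% in these data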
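Assay system: Tagged HCV core106 pair (GST and Flag) | Buffer or medium: KF-containing HEPES buffer, pH 7.45, DTT, CHAPS, BSA | Also added: Eu donor and XL665 acceptor anti-tag antibodies | Dosing: One concentration, 5 µM, in 0.5% DMSO | Timing: 4 h at 22.5 °C | Technique: TR-FRET 671 and 617 nm emission | Repeats: Singlicate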
NS3 helicase inh = HCV NS3 helicase inhibition. inhibition, % at 10.9 µM. AID 1800. 0.56% of 290,000 active. NS3 helicase DNA unwinding, Cy5 molecular beacon fluorescence;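 active means inhibition above the mean of all tested compounds plus 3 SD, set per campaign, cut at about 35% in these data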;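 further: 0% = DMSO wells and 100% = thioflavine S control wells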
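Measured by: Cy5 fluorescence, 0 and 60 min reads / Assay system: NS3 helicase fragment of HCV / Control set: low DMSO, high thioflavine S at 110 µM / Times: 1 h reaction at 25 °C, ATP-initiated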
HSP90 inh = inhibitors of HSP90 luciferase refolding in rabbit reticulocyte lysate; luciferase refolding luminescence, 3 h; inhibition, % at 5.6 µM; 0.91% of 290,000 active;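 active means inhibition above the screen-wide mean plus 3 SD, computed separately per campaign, cut at about 16% in these data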;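 further: 0% = DMSO wells and 100% = 60 µM geldanamycin wells; inhibitors lower the luminescence because luciferase stays unfolded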
Numbers without * were called inactive; ? = inconclusive; . = not tested or not shown. A selection: hits, their analogues and other compounds. The true share with any hit is near 3.9%.

SMILES	HSF-1 act	FID counter	HSF1 inh	HCV core dimer	NS3 helicase inh	HSP90 inh
CCOC(=O)N1CCc2c(sc3c2c(=O)n(Cc2ccccc2)c(=O)n3Cc2ccc(C)cc2)C1	20	-1	-3	5	3	4
CC(=O)c1sc(NC(=O)c2ccc(C)c(C)c2)nc1C	53*	2	29	13	-3	9
N=C1C(c2nc(-c3ccc(Cl)cc3)cs2)=C(O)CN1NC(=O)c1ccc(O)cc1	-18	-2	4	23	14	0
CCN(CCNC(=O)C1CCC(=O)N1Cc1ccc(C)cc1)c1ccccc1 (stereo unspecified)	12	-24	0	1	-9	-4
C#CCOCCOCCOCCNc1nc(N2CCN(C(=O)[C@H]([C@@H](C)CC)n3cc([C@@H](N)CC(C)C)nn3)CC2)nc(N2CCN(C(=O)[C@H](Cc3cc4ccccc4[nH]3)n3cc([C@@H](N)Cc4ccc(O)cc4)nn3)CC2)n1	-4	44*	5	-21	-68	13
COc1cc(/C=N/NC(=S)NCCc2ccccc2)cc(OC)c1OC	3	-31	-3	.	-22	0
Cc1nc2ccccn2c1/C(O)=C1\C(=O)C(=O)N(CCN2CCOCC2)C1c1cccs1 (stereo unspecified)	-11	-6	3	-4	5	1
O=C(CN1CC(=O)Oc2ccccc21)OCC(=O)c1cccc(Br)c1	53*	-1	31	16	5	2
CC1=NN(c2ccccc2)C(=O)/C1=C\c1ccc(Oc2ccc([N+](=O)[O-])cc2[N+](=O)[O-])cc1	26	11	24	61*	12	16*
Cc1ccc(NC(=O)CN(C)C(=O)Cc2ccc(Cl)c(Cl)c2)cc1	14	-18	3	1	-14	-1
C(=N\Nc1nc2ccccc2[nH]1)/c1cccc2nccnc12	64*	14	58	-22	-14	2
C#CCOCCOCCOCCNc1nc(N2CCN(C(=O)[C@H]([C@@H](C)CC)n3cc([C@@H](N)CC(C)C)nn3)CC2)nc(N2CCN(C(=O)[C@H](CCCCN)n3cc([C@@H](N)CO)nn3)CC2)n1	5	38*	-4	-15	-57	-1
CCCCCCC(=O)N1CCC(c2nc3c(nnn3Cc3ccccc3Cl)c(=O)[nH]2)CC1	39	-21	13	19	-2	1
COCCNC(=O)/C(C#N)=C/c1ccc(OCC(=O)NC2CCCCC2)cc1	-1	-25	-2	-2	1	5
CS(=O)(=O)Nc1cccc(C2=NN(C(=O)CCCC(=O)O)C(c3cccs3)C2)c1 (stereo unspecified)	63*	-25	18	-3	-2	4
O=C(c1cccc(-n2cccc2)c1)N1CCN(S(=O)(=O)c2ccccc2)CC1	-22	.	-2	65*	.	.
CCc1nn(C(CC)C(=O)NCc2cccc(OC)c2OC)c(=O)c2cc3occc3n12 (stereo unspecified)	67*	-45	20	6	-5	-4
CCOC(=O)N1CCC(NC(=O)c2cccs2)CC1	67*	0	25	-2	0	0
CCOc1ccc(NC(=S)NC(=O)c2cnn(CC)c2)c([N+](=O)[O-])c1	-11	-10	-5	.	5	-3
Cc1cc(NCc2ccccn2)n2nc(C)c(-c3ccc(Cl)cc3)c2n1	.	0	.	3	-13	4
O=C(Nc1ccccc1)C1=C(c2ccccc2)S(=O)(=O)CCS1(=O)=O	-68	1	-62*	.	19	1
Cc1cc(N2CCN(C)CC2)nc2ccc(NC(=S)NCCCN3CCc4ccccc4C3)cc12	11	41*	-1	3	-32	1
CCCCn1c(N)c(N(Cc2ccccc2OC)C(=O)CCSC)c(=O)[nH]c1=O	4	-12	4	.	-1	-7
COC(=O)NC1(C(=O)O)CCCC1	-1	-2	-1	1	-5	0
Cc1cc(=O)[nH]c(NCCO)n1	-6	2	-7	-3	1	-2
SMILES	HSF-1 act	FID counter	HSF1 inh	HCV core dimer	NS3 helicase inh	HSP90 inh
CC(=O)OCCCNc1cc(Sc2nc3ccccc3s2)c2nonc2c1[N+](=O)[O-]	-77	1	-79*	2	0	-1
O=C(COC(=O)c1cccc(S(=O)(=O)N2CCc3ccccc3C2)c1)NCc1ccco1	9	-12	-3	51*	11	2
COc1ccc(-c2nn(-c3ccccc3)cc2C(=O)Nc2cccc(C(=O)O)c2)cc1[N+](=O)[O-]	3	-6	-7	17	6	-3
CN1C(C(=O)Nc2ccc(OC(F)(F)F)cc2)=CC(c2cccs2)=NS1(=O)=O	-80	4	-74*	3	-7	-3
COc1ccc(OC)c2sc(NC(=O)C3=COCCO3)nc12	7	2	5	-18	-7	-2
COC(=O)c1ccc(/C=C/c2nc3ccccc3c(=O)[nH]2)cc1	62*	-4	32	17	-1	8
COc1ccc(/C=C/c2nc3ccccc3n2Cc2ccccc2OC)cc1	68*	-10	21	8	1	3
Nc1c(C(=O)c2ccc(Cl)cc2)sc2nc3c(cc12)CCC3	51*	-5	27	-13	-2	6
COc1ccc(CN(CC2CCC(C(=O)O)CC2)C(=S)Nc2cc(Cl)ccc2OC)cc1 (stereo unspecified)	337*	-36	266	8	20	2
NC(=O)c1ccc(NC(=O)Nc2ccc3c(c2)OCO3)cc1	58*	-6	16	7	-5	2
CCOC(=O)c1ccc(NCc2ccncc2)cc1	-44	-5	-35	-4	-7	-3
Cc1cc(C(=O)NCCC2=CCCCC2)ccc1[N+](=O)[O-]	58*	3	39	4	-5	2
CC1=C/C(=N\NC(=O)c2cccs2)CC(C)(C)C1	62*	-6	54	-3	-11	-2
COn1c(-c2ccccc2)nc2c1CCc1c-2no[n+]1[O-]	5	-2	-6	6	-2	2
O=C(Cn1cnc2c(oc3nc4c(cc32)CCCC4)c1=O)Nc1cccc(Cl)c1	9	-8	11	11	3	4
COc1ccc(C(=O)Nc2nncs2)cc1S(=O)(=O)N1CC(c2ccccc2)CC1=O (stereo unspecified)	-4	-19	-2	5	-5	-1
CCOc1ccccc1NC(=O)c1nc(S(=O)(=O)Cc2ccccc2)ncc1Cl	-83	-26	-83*	11	5	4
CCCCn1c(SCc2c(C)noc2C)nc2cc(S(N)(=O)=O)ccc21	52*	-29	30	8	25	9
Cc1ccccc1Cn1c(=N)n(CC(O)c2ccco2)c2ccccc21 (stereo unspecified)	1	14	10	1	-15	2
CS(=O)(=O)N(CC(=O)N1CCc2ccccc2C1)Cc1ccc(F)cc1	12	-30	14	.	6	-5
NC(=O)CSc1nnc2sc3ccccc3n12	1	-1	6	-12	13	-1
